Measurements of several laboratories.
Lines come from different studies, so protocols differ.

| Structure (SMILES) | tested on | test | setting | measurement | result |
| --- | --- | --- | --- | --- | --- |
| COc1cc(C=Cc2cc(-c3ccccc3)nc(O)n2)ccc1O |  | DPPH scavenging | 50 µg/mL | inhibition | 61.6% |
| CCN(O)N=Nc1ccc(S(=O)(=O)Nc2nccs2)cc1 |  | DPPH scavenging, absorbance | 60 µg/mL | inhibition | 9.02% |
| Oc1ccc(Br)cc1C=NCCN1CCOCC1 |  | DPPH scavenging, absorbance | 80 µM | inhibition | 17.4% |
| CCN(O)N=Nc1ccc(S(=O)(=O)Nc2cc(C)on2)cc1 |  | DPPH scavenging, absorbance | 300 µg/mL | inhibition | 40.5% |
| COc1ccc(-c2ccc(-c3ccc(C(=N)N)nc3)s2)cc1 | 786-0 | cell growth or viability |  | GI50 | 1.88 µM |
| CCN(O)N=Nc1ccc(S(=O)(=O)Nc2onc(C)c2C)cc1 |  | DPPH scavenging, absorbance | 120 µg/mL | inhibition | 22.5% |
| Cn1nnc2c(C(N)=O)ncn2c1=O | MGC-803 | cell growth or viability |  | EC50 | 356 µM |
| COc1cc(C=Cc2cc(-c3ccc(N(C)C)cc3)nc(O)n2)ccc1O |  | DPPH scavenging | 100 µg/mL | inhibition | 71.7% |
| O=C(Nc1ccc2c(c1)OC(F)(F)O2)Nc1ccc(Cl)c(C(F)(F)F)c1 | Salmonella | microbial growth | clinical isolate | MIC | > 100 µM |
| CN(O)N=Nc1ccc(S(=O)(=O)Nc2nccs2)cc1 |  | DPPH scavenging, absorbance | 120 µg/mL | inhibition | 16.4% |
| O=C1O[C@H]([C@@H](O)CO)C(O)=C1O |  | DPPH scavenging, absorbance | 160 µM | inhibition | 70.9% |
| O=C1O[C@H]([C@@H](O)CO)C(O)=C1O |  | DPPH scavenging | 12.5 µg/mL | inhibition | 38.9% |
